# “Also recorded” adds a separate entry of the source. Like-named read-outs stand apart in the source and are kept apart here.
# Columns and labels:
# [1] = tested on: human Vα24+ NKT cell line cocultured with Hela cells transfected with human CD1d; experiment: Cytokine secretion assay using human NKT cell lines; format: cell-based; details: for IFN-γ secretion normalized to α-GalCer / IL-4 secretion normalized to α-GalCer: 10 ng/mL glycolipid, 24 h, ELISA, relative to α-GalCer = 1.00; for IFN-γ/IL-4 ratio: IFN-γ ratio/IL-4 ratio, normalized to α-GalCer
# In short: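 Vα24+ NKT lines come from bead-isolated leukopak T cells. They were expanded 10 days on irradiated (3000 rads) CD14-derived immature DCs with 100 ng/mL α-GalCer and 10 IU/mL IL-2. Assay: 20 000 NKT cells plus 2 × 10^4 irradiated (10 000 rads) human CD1d-transfected HeLa cells, 10 ng/mL test compound, 24 h. Supernatant IFN-γ or IL-4 by ELISA, normalised to α-GalCer; triplicate, mean ± SD.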
# [2] = target: T1, mCD1d:Ig fusion protein (dimeric CD1d) (Mus musculus, UniProt P11609); experiment: Competitive binding assay on microarray; details: for binding with CD1d stronger than α-GalCer: relative to α-GalCer
# T1 sequence (P11609 22-305 limits assumed): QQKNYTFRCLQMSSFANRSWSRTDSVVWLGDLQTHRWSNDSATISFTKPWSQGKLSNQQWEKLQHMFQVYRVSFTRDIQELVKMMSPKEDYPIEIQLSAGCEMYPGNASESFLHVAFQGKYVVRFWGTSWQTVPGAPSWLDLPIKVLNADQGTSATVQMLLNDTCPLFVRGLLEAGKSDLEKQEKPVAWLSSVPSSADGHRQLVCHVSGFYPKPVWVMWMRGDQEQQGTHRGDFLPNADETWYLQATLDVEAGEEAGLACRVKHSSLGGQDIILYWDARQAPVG
# T1 sequence (P01887 21-119 partner): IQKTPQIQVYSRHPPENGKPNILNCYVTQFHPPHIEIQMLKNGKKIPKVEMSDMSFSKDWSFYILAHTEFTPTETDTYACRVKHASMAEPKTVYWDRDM
# In short: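 Glass slides carry a covalently attached amine-linked α-GalCer analogue printed at 100 μM. Test compound (400 to 0.1 μM, 1.0% DMSO) is preincubated with dimeric mCD1d:Ig (500 nM) for 5–8 h. Mixture goes on slides 1 h at room temperature, humidified. Detection uses precomplexed biotinylated rat anti-mCD1d (20 μg/mL) plus Cy3-streptavidin (10 μg/mL), 1 h, then a 595 nm scan. Ki is fitted to a competitive surface-binding equation.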
# CD1d [3] = details: read-out: dissociation constant from ITC; cited from earlier work
# CD1d [4] = details: read-out: dissociation constant from IEF; cited from earlier work
compound,measurement,setting,value
CCCCCCCCCCCCCCC(O)C(O)C(COC1OC(CO)C(O)C(O)C1O)NC(=O)CCCCCCCc1ccccc1 (centres unmarked) [Compound 13],IFN-γ secretion normalized to α-GalCer,[1],1.80 ± 0.15
same,IL-4 secretion normalized to α-GalCer,[1],0.87 ± 0.27
same,IFN-γ/IL-4 ratio,[1],2.07 ± 0.26
same,binding with CD1d stronger than α-GalCer,[2],approximately 1 order of magnitude
CCCCCCCCCCCCCCC(O)C(O)C(COC1OC(CO)C(O)C(O)C1O)NC(=O)CCCCCCCc1ccc(F)cc1 (centres unmarked) [Compound 18],IFN-γ production (in words),[1],highest IFN-γ cytokine production; also recorded: highest IFN-γ secretion
same,IFN-γ secretion normalized to α-GalCer,[1],2.39 ± 0.13
same,IL-4 secretion normalized to α-GalCer,[1],0.80 ± 0.09
same,IFN-γ/IL-4 ratio,[1],3.00 ± 0.16
same,binding enhancement compared with parent compound 13,[2]; relative to compound 13,approximately 1 order of magnitude
same,binding with CD1d stronger than α-GalCer,[2],2 order of magnitude
CCCCCCCCCCCCCC[C@@H](O)[C@@H](O)[C@H](CO[C@H]1O[C@H](CO)[C@H](O)[C@H](O)[C@H]1O)NC(=O)CCCCCCCc1ccc(OC)cc1 [Compound 19],IFN-γ production (in words),[1],highest IFN-γ cytokine production
same,IFN-γ secretion normalized to α-GalCer,[1],2.25 ± 0.06
same,IL-4 secretion normalized to α-GalCer,[1],0.79 ± 0.06
same,IFN-γ/IL-4 ratio,[1],2.85 ± 0.10
CCCCCCCCCCCCCC[C@@H](O)[C@@H](O)[C@H](CO[C@H]1O[C@H](CO)[C@H](O)[C@H](O)[C@H]1O)NC(=O)CCCCCCCc1ccc(C(F)(F)F)cc1 [Compound 20],IFN-γ secretion normalized to α-GalCer,[1],1.43 ± 0.07
same,IL-4 secretion normalized to α-GalCer,[1],0.76 ± 0.08
same,IFN-γ/IL-4 ratio,[1],1.88 ± 0.08
CCCCCCCCCCCCCC[C@@H](O)[C@@H](O)[C@H](CO[C@H]1O[C@H](CO)[C@H](O)[C@H](O)[C@H]1O)NC(=O)CCCCCCCCCCc1ccc(-c2ccccc2)cc1 [Compound 25],IFN-γ production (in words),[1],less IFN-γ production
same,IFN-γ secretion normalized to α-GalCer,[1],0.33 ± 0.001
same,IL-4 secretion normalized to α-GalCer,[1],0.61 ± 0.06
same,IFN-γ/IL-4 ratio,[1],0.55 ± 0.04
same,binding to CD1d (in words),[2],lower binding activity
"CCCCCCCCCCCCCCCCCCCCCCCCCC(=O)N[C@@H](CO[C@H]1O[C@H](CO)[C@H](O)[C@H](O)[C@H]1O)[C@H](O)[C@H](O)CCCCCCCCCCCCCC [α-GalCer, α-galactosylceramide, reference compound]",IFN-γ secretion normalized to α-GalCer,[1],1.00
same,IL-4 secretion normalized to α-GalCer,[1],1.00
same,IFN-γ/IL-4 ratio,[1],1.00
same,Ki,[2],16 ± 2.1 µM
same,"Ki versus KD,surf (fold)","[2]; solution Ki compared with KD,surf of surface α-GalCer",30–140 fold
same,Kd,CD1d [3],9.7 µM
same,Kd,CD1d [4],5.9 µM

# Source: publication PMC4455950 (Journal of the American Chemical Society, 2008)
